Measured values published in PubChem BioAssay.
Inconclusive results are not listed.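 Rule for the calls, unless noted: active = inhibition over a set limit, the all-compound mean plus 3 SD, in both replicate runs; inconclusive = over that limit in just one replicate run; inactive = at or under that limit in both runs.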

Assays:
[1] = OD615 S. cerevisiae growth inhibition, permissive medium, pilot counter-assay, permissive growth control for S. cerevisiae lifespan shortening project (AID 705;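 active = growth inhibition above 25% in both replicates, a cutoff set 3 SD above the mean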); conditions: OD615, 24 h, at 10 µM, active compounds read high
Summary of the method: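 assay system = Saccharomyces cerevisiae strain carrying genetically modified DeaD replicative-lifespan system | technique = absorbance (optical density) at 615 nm | buffer or medium = permissive raffinose/galactose medium | timing = cells pre-grown 4 h, then 24 h compound exposure, 30 °C humidified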

[2] = Restrictive medium S. cerevisiae growth inhibition, OD615, pilot screen of yeast lifespan reduction project, restrictive growth control (AID 706;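 active = growth inhibition above a set limit, 3 SD over mean compound inhibition, in both replicates, cut at about 43% in these data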;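 note: modified DeaD lifespan yeast strain shifted to restrictive glucose medium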); conditions: OD615, 48 h, at 10 µM, active compounds read high
Summary of the method: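 System: modified S. cerevisiae. Buffer or medium: CSMM-D glucose medium. Incubation: 4 h pre-growth plus 48 h compound exposure, 30 °C. Detection: absorbance (optical density) measured at 615 nm.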

[3] = viability gain of MRP-1-high H69AR cells under doxorubicin, pilot screen, MRP-1 activator project, CellTiter-Glo, duplicate (AID 807;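 active = viability increase at or above a cutoff of the median across tested compounds plus 3 SD, cut at about 8.5% in these data, passing the limit was not always enough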;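 note: compound pretreatment 18-22 h then 72 h combined with doxorubicin; 0% = doxorubicin alone and 100% = vehicle without doxorubicin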); conditions: H69AR viability with doxorubicin, CellTiter-Glo luminescence; at 10 µM; active compounds read high
[4] = growth suppression of beta-catenin knockout HCT116, pilot screen, human colon tumor cells (AID 823;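 active = cell viability at or below a set limit in both duplicate runs, the limit being the all-compound median minus 4 SD, cut at about 23% in these data, passing the limit was not always enough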;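 note: 0% = wells killed by 20 µM Hyamine and 100% = untreated DMSO cell wells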); conditions: CellTiter-Glo, 60 h, at 10 µM, active compounds read low
[5] = growth suppression of PTEN-deleted HCT116, pilot screen, cell-based, HCT116 clonal line, CellTiter-Glo (AID 824;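 active = viability at or below 27.92% in each of two runs, the all-compound median minus 4 SD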;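 note: 0% = 20 µM Hyamine control and 100% = vehicle cell control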); conditions: 60 h, at 10 µM, active compounds read low
[6] = inhibitors of the yeast RAM network, pilot screen, dse1pr::URA3 reporter, 5-FOA selection (AID 869);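 note: 0% = DMSO wells with no growth and 100% = 10 µM 1-NA-PP1 with full growth; RAM network block rescues cells from 5-FOA so hits raise OD615 growth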; conditions: S. cerevisiae dse1pr::URA3 5-FOA growth, OD615, 2 d; at 10 µM; active compounds read high; strain carries analog-sensitive mutant Cbk1 kinase
[7] = RAM signaling pathway blockade in yeast – S. cerevisiae, Pdr1DBD-CYC8 efflux-inhibited sensitized strain, primary screen (AID 1298;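 active = RAM network inhibition above 8.4% in each of two replicates, 3 SD over the compound average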;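 note: 0% = DMSO untreated cells without growth and 100% = 10 µM 1-NA-PP1 full growth; higher means more yeast growth rescued from 5-FOA killing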); conditions: S. cerevisiae cbk1-as DSE1-URA3 strain, 5-FOA growth OD615, 2 d; at 50 µM; active compounds read high

COC(=O)c1c(NC(=O)c2nc3ccccc3s2)sc2c1CCN(C(C)=O)C2
inactive: growth inhibition [1] 7.87% | growth inhibition [2] 1.73% | viability increase [3] -6.02% | viability [4] 71.7% | viability [5] 68% | inhibition [6] 4% | RAM network inhibition [7] 5.96%

O=C1C(Cl)=C(NCC2CCCO2)C(=O)N1C1CCCCC1 (stereo not given)
inactive: growth inhibition [1] -2.76% | growth inhibition [2] 8.66% | viability increase [3] -3.97% | viability [4] 88.3% | viability [5] 90.2% | inhibition [6] 1.46% | RAM network inhibition [7] 5.88%

COc1ccccc1OCc1nc(C#N)c(N2CC(C)CC(C)C2)o1 (stereo not given)
inactive: growth inhibition [1] -10.7% | growth inhibition [2] -24.8% | viability increase [3] -2.5% | viability [4] 71.7% | viability [5] 72.9% | inhibition [6] 1.48% | RAM network inhibition [7] 9.85%

COC(=O)COC(=O)c1ccc(O)cc1
inactive: growth inhibition [1] 7.13% | growth inhibition [2] 4.2% | viability increase [3] -0.65% | viability [4] 99.5% | viability [5] 102% | inhibition [6] 2.5% | RAM network inhibition [7] 2.15%

CCOC(=O)Nc1ccc2c(c1)N(C(=O)N(C)C)c1ccccc1CC2
inactive: growth inhibition [1] -8.91% | growth inhibition [2] -0.49% | viability increase [3] -1.82% | viability [4] 96.8% | viability [5] 96% | inhibition [6] -0.31% | RAM network inhibition [7] 2.67%

Cc1noc(C)c1S(=O)(=O)N1CCN(C(c2ccccc2)c2ccc(Cl)cc2)CC1 (stereo not given)
inactive: growth inhibition [1] -1.19% | growth inhibition [2] -0.625% | viability increase [3] 0.02% | viability [4] 66.3% | viability [5] 67.5% | inhibition [6] 1.61% | RAM network inhibition [7] 7.2%

CC1=C(C(N)=O)C(c2cccc(O)c2)n2nc(CCCO)nc2N1 (stereo not given)
inactive: growth inhibition [1] -9.85% | growth inhibition [2] -1.35% | viability increase [3] -1.07% | viability [4] 101% | viability [5] 104% | inhibition [6] 2.02% | RAM network inhibition [7] 2.87%

CC1Cc2nc(SCC(=O)OCc3ccccc3)n(C)c(=O)c2S1 (stereo not given)
inactive: growth inhibition [1] 5.29% | growth inhibition [2] 1.86% | viability increase [3] -3.06% | viability [4] 102% | viability [5] 93.8% | inhibition [6] 0.69% | RAM network inhibition [7] 6.68%

Cc1ccc(-n2ncc3c(=O)n(CC(=O)NCc4ccco4)cnc32)cc1C
inactive: growth inhibition [1] -5.52% | growth inhibition [2] -6.3% | viability increase [3] -5.18% | viability [4] 74.4% | viability [5] 56.4% | inhibition [6] 2.71% | RAM network inhibition [7] 1.9%

COc1ccccc1N1CCN(C(=O)CCCn2c(=O)[nH]c3ccsc3c2=O)CC1
inactive: growth inhibition [1] 3.76% | growth inhibition [2] 7.54% | viability increase [3] -2.24% | viability [4] 98.6% | viability [5] 97.2% | inhibition [6] 0.74% | RAM network inhibition [7] -0.42%

Cc1cc2cc(CNC(=O)c3ccco3)ccc2n1C
inactive: growth inhibition [1] -7.55% | growth inhibition [2] -15.6% | viability increase [3] -4.26% | viability [4] 106% | viability [5] 94.4% | inhibition [6] 1.89% | RAM network inhibition [7] 6.42%

CCOC(=O)N1CCN(CC(O)c2ccc3cc[nH]c3c2)CC1 (stereo not given)
inactive: growth inhibition [1] -10.8% | growth inhibition [2] -0.09% | viability increase [3] -3.2% | viability [4] 88.8% | viability [5] 88.4% | inhibition [6] 1.44% | RAM network inhibition [7] 1.94%

Cc1ccnc(NC2c3ccccc3C(=O)N2Cc2ccccc2Cl)c1 (stereo not given)
inactive: growth inhibition [1] 4.26% | growth inhibition [2] 2.1% | viability increase [3] -3.54% | viability [4] 73% | viability [5] 86.8% | inhibition [6] 2.44% | RAM network inhibition [7] 3.54%

Cc1ccccc1-n1nc2c(c1NC(=O)c1cccc(F)c1)CS(=O)C2 (stereo not given)
inactive: growth inhibition [1] -8.75% | growth inhibition [2] 5.54% | viability increase [3] 0.96% | viability [4] 98.8% | viability [5] 98.5% | inhibition [6] 0.835% | RAM network inhibition [7] 7.75%

CCOC(=O)C1CCCN(C(=O)Cn2nc(Cc3cccnc3)c3ccccc3c2=O)C1 (stereo not given)
inactive: growth inhibition [1] 3.18% | growth inhibition [2] -7.92% | viability increase [3] 1.09% | viability [4] 99.5% | viability [5] 102% | inhibition [6] 2.21% | RAM network inhibition [7] 2.19%

Cc1ccc2oc(=O)c3cnn(CC(=O)NCCN4CCOCC4)c3c2c1
inactive: growth inhibition [1] -5.79% | growth inhibition [2] -12% | viability increase [3] -0.17% | viability [4] 103% | viability [5] 97.7% | inhibition [6] 1.15% | RAM network inhibition [7] 5.06%

Cc1cc(-c2nc3ncccc3o2)ccc1NC(=O)CC(C)C
inactive: growth inhibition [1] -3.98% | growth inhibition [2] -5.53% | viability increase [3] -0.17% | viability [4] 108% | viability [5] 90% | inhibition [6] 1.06% | RAM network inhibition [7] 0.92%

O=C(CSc1ncnc2c1oc1ccccc12)Nc1cccc(C(F)(F)F)c1
inactive: growth inhibition [1] -12.2% | growth inhibition [2] -15.6% | viability increase [3] 1.15% | viability [4] 86.3% | viability [5] 84% | inhibition [6] 3.52% | RAM network inhibition [7] 7.32%

CCCSc1nc2c(cnn2-c2ccc(C)c(C)c2)c(=O)[nH]1
inactive: growth inhibition [1] -8.57% | growth inhibition [2] -3.42% | viability increase [3] -1.72% | viability [4] 93.2% | viability [5] 69.9% | inhibition [6] 2.58% | RAM network inhibition [7] 4.37%

O=C1C(=C(O)c2ccccc2)C(=O)c2ccccc21
inactive: growth inhibition [1] -20.4% | growth inhibition [2] 2.15% | viability increase [3] -3.04% | viability [4] 107% | viability [5] 103% | inhibition [6] -0.26% | RAM network inhibition [7] -1.88%

COc1ccc2oc(-c3ccccc3)c(C(N)=O)c2c1
inactive: growth inhibition [1] 2.25% | growth inhibition [2] 11.4% | viability increase [3] -2.49% | viability [4] 99.1% | viability [5] 97.5% | inhibition [6] 0.53% | RAM network inhibition [7] 1.82%

Cc1ccc(S(=O)(=O)NCC(=O)N2CCCCC2)cc1
inactive: growth inhibition [1] -11.1% | growth inhibition [2] -11.9% | viability increase [3] -1.13% | viability [4] 97.8% | viability [5] 102% | inhibition [6] 0.465% | RAM network inhibition [7] 1.88%

O=C(Nc1nc2ccc(Cl)cc2s1)c1ccc(Br)o1
inactive: growth inhibition [1] -6.29% | growth inhibition [2] -6.11% | viability increase [3] -2.25% | viability [4] 82.3% | viability [5] 82.7% | inhibition [6] 2.08% | RAM network inhibition [7] 5.17%

O=C(CCN1C(=O)c2ccccc2C1=O)N1CCN(Cc2ccc(Cl)cc2Cl)CC1
inactive: growth inhibition [1] -8.77% | growth inhibition [2] -18% | viability increase [3] 1.45% | viability [4] 98.3% | viability [5] 104% | inhibition [6] 1.12% | RAM network inhibition [7] 7.67%

O=C(Nc1ccc(Cl)c(Cl)c1)c1ccncc1
inactive: growth inhibition [1] -19.8% | growth inhibition [2] -34.8% | viability increase [3] -1.27% | viability [4] 101% | viability [5] 90.6% | inhibition [6] 0.83% | RAM network inhibition [7] 2.47%
